Assay outcomes (PubChem BioAssay)
Sampled rows, rich in hits. Any-hit rate of the full collection: about 2.1%.
aSyn 5UTR inh – 5' untranslated region of α-synuclein, MLPCN primary screen; actives 0.82% (n = 300,000); alpha-synuclein 5'UTR reporter, inhibitor activity; inhibition, % (tested at 7.5 µM); in the data active = inhibition above about 60%; inconclusive = no clear call, values can overlap the other calls;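 also: H4 neuroglioblastoma cells stably carrying SNCA 5'UTR luciferase fusion; 0% = DMSO wells and 100% = positive control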
FN deposition inh – fibronectin deposition inhibition | actives 0.086% (n = 350,000) | AID 743247 | AH1F fibroblasts, Alexa488-fibronectin deposition fluorescence, overnight | inhibition, % at 12.6 µM;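 active = mean inhibition across replicates of 30% or more, regardless of how many single replicates reach that level; inconclusive = mean under 30% yet at least half of replicates reach 30%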;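 also: positive control wells lacked labelled fibronectin entirely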
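material = AH1F fibroblast monolayer depositing Alexa488-labelled fibronectin into matrix | amount = 10000 AH1F cells/well | buffer or medium = DMEM plus 2% serum, read in PBS | incubation = 1 h cell adhesion before compound, then overnight fibronectin incubation | detection = fluorescence at 485 nm excitation, 525 nm emission | evaluation = percent inhibition as loss of matrix-bound fibronectin fluorescence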
LMP1 NFkB inh – Epstein-Barr LMP1 NF-kappaB reporter inhibition. LMP1-induced NF-kappaB luciferase reporter cells, luminescence. inhibition, % at 12.5 µM. actives 0.69% (n = 350,000). AID 504558; in the data active = inhibition above about 41%; inconclusive = no clear call, values can overlap the other calls;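 also: 0% = neutral control wells and 100% = reference inhibitor control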
Shn3 inh set2 – reduces Shn3 3'UTR luciferase signal in osteoblasts; actives 0.52% (n = 360,000); Clone20 osteoblast Shn3 3'UTR firefly luciferase, 24 h; inhibition, % at 12.5 µM;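 active = mean inhibition of at least 75% with every replicate also reaching 75%; inconclusive = mean inhibition at least 75% but some replicate below; inactive = mean inhibition below 75%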;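 also: 0% = median of neutral control wells and 100% = pilot-screen positive control compound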
EWS-Fli block – blocks EWS/Fli oncoprotein-driven transcription | actives 0.67% (n = 350,000) | AID 651661 | A673 NR0B1-luciferase reporter, viability-normalised | inhibition, % at 12.6 µM;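 active = mean inhibition of at least 50% after viability correction, with every replicate also passing that limit; inconclusive = mean reaches 50% but only one of two replicates passes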;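 also: firefly luciferase signal divided by Alamar Blue viability fluorescence both relative to DMSO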
PAX8 reporter – lowers PAX8-driven luciferase in RMG-I cells. RMG-I TPO-luciferase reporter, SteadyGlo, 24 h. inhibition, % at 12.6 µM. actives 1.2% (n = 360,000). AID 652154;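 active = mean replicate inhibition at least 60% with every replicate also reaching 60%; inconclusive = only one of the two criteria is met; inactive = mean below 60% and not all replicates reaching 60%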;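 also: luciferase light reporting Pax8 driven TPO promoter activity; plate controls were median of neutral control wells for no effect and mitoxantrone controls for full effect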
Starred values were filed as active, the others as inactive; ? = inconclusive; · = no result given.

SMILES | aSyn 5UTR inh | FN deposition inh | LMP1 NFkB inh | Shn3 inh set2 | EWS-Fli block | PAX8 reporter
CCOc1cc(N2CCOCC2)c(OCC)cc1NC(=O)c1cc(-c2ccco2)nc2ccccc12 | 114* | · | 4 | 92* | 25 | ·
Oc1ccc(N2CCN(c3ncnc4sc(-c5ccccc5)cc34)CC2)cc1 | 21 | -13 | 9 | -13 | 49 | 39
C[C@H](CO)N1C[C@H](C)[C@H](CN(C)Cc2ccc(Cl)c(Cl)c2)Oc2ccc(NC(=O)Nc3ccc(F)cc3)cc2CC1=O | · | 8 | · | · | -2 | 6
CCCN1C[C@@H](C)[C@@H](OC)CN(C)C(=O)c2ccc(NC(=O)CC)cc2OC[C@@H]1C | · | -5 | · | · | 1 | ·
CN(C)C(=O)[C@@H]1[C@@H](CO)[C@@H]2Cn3c(ccc(-c4ccncc4)c3=O)[C@H]1N2CC1CCCC1 | · | · | · | · | 1 | ·
Cc1cc(C)nc(Nc2nc3ccccc3o2)n1 | -70 | 0 | -12 | -30 | -32 | -47
COc1ccc(/C=C2\SC(=S)N(CCC(=O)NC3C=CS(=O)(=O)C3)C2=O)cc1 (stereo unspecified) | 66* | 2 | 1 | -9 | -4 | -5
COC(=O)c1ccccc1NC(=O)CSc1nc(-c2ccco2)cc(C(F)(F)F)n1 | · | · | 19 | -3 | 51* | ·
C[C@H](CO)N1C[C@H](C)[C@H](CN(C)Cc2ccc3c(c2)OCO3)OCc2ccccc2-c2ccccc2C1=O | · | 3 | · | · | 6 | 31
O=C1/C(=C/c2cccnc2)SC(=S)N1Cc1ccco1 | · | -2 | 43* | -13 | 15 | -15
CC(C)(C)C(=O)NC(=S)NNC(=O)c1ccc(-c2ccccc2)cc1 | 67* | · | 34 | 94* | · | ·
COC(=O)c1ccc(-n2c(C)cc(C(=O)CCl)c2C)cc1 | 32 | -1 | 7 | 33 | 46 | 19
CC(=NNc1nc2ccccc2o1)c1ncccn1 | · | -12 | 58* | 84 | -1 | 74*
COc1ccc(/C=N/Nc2nc3ccccc3[nH]2)cc1OC | -228 | 2 | -5 | -19 | -19 | -71
COc1ccccc1C#Cc1ccc2c(c1)O[C@@H](CN(C)Cc1ccccc1)[C@@H](C)CN([C@@H](C)CO)S2(=O)=O | · | · | · | · | 12 | ·
CSc1nc(N)nc2c1ncn2CC(=O)N1CCN(Cc2c(C)cc(C)cc2C)CC1 | · | -23 | 38 | 89* | 11 | -29
COc1cc(OC)cc(C(=O)Nc2cccc3cccnc23)c1 | -25 | 5 | 5 | -73 | -10 | 7
COC/C=C/C1=CC2=CC(=O)C(C)(OC(=O)c3cnc4ccccc4n3)C(=O)C2=CN1c1ccccc1 (stereo unspecified) | -4 | -1 | · | · | 9 | 67*
Nc1ccc(C(=O)N/N=C/c2cn(Cc3ccccc3F)c3ccccc23)cc1 | 72* | · | 14 | 21 | · | -1
COCCNC(=O)C[C@@H]1CC[C@H]2[C@@H](COC[C@H](O)CN2C(=O)Nc2ccc3c(c2)OCO3)O1 | · | -1 | · | · | -8 | 10
O=C(Nc1cccc(Br)c1)c1ccc2c(c1)SC1=NS(=O)(=O)CCN12 | · | -5 | 16 | 41 | 28 | 88*
COc1ccc(NC(=O)COC(=O)/C=C/c2ccc(OC)c(S(=O)(=O)N3CCOCC3)c2)cc1 | 1 | -10 | 54* | -54 | · | ·
COc1ccc(S(=O)(=O)Nc2ccc3c(c2)[C@H]2C[C@H](CC(=O)O)O[C@@H](CO)[C@H]2O3)cc1 | · | -6 | · | · | 4 | ·
N#C[C@H]1[C@@H](c2ccc(C#CC3CCCCC3)cc2)[C@@H](CO)N1C(=O)Cc1ccccn1 | · | · | · | · | -16 | 61*
COc1ccc(CN(C)C[C@H]2OCCCC[C@H](C)Oc3ccc(NC(=O)C4CCCCC4)cc3C(=O)N([C@@H](C)CO)C[C@H]2C)cc1 | · | 3 | · | · | · | 3
SMILES | aSyn 5UTR inh | FN deposition inh | LMP1 NFkB inh | Shn3 inh set2 | EWS-Fli block | PAX8 reporter
OC[C@H]1O[C@@H](n2cnc3c(NC4CCCC4)nc(Cl)nc32)[C@H](O)[C@@H]1O | · | -4 | 15 | 32 | -3 | 12
C/C(=N\NC(=O)C(C)Oc1ccc([N+](=O)[O-])cc1)c1ccccn1 (stereo unspecified) | 72* | · | 20 | 83* | · | ·
C=CC(=O)Nc1ccc(Nc2nc(NC3CCC(N(C)C)CC3)nc3c2ncn3C(C)C)cc1 (stereo unspecified) | · | · | 79* | 94* | · | ·
COc1ccc(S(=O)(=O)Nc2ccc3c(c2)C(=O)N([C@H](C)CO)C[C@H](C)[C@H](CN(C)S(=O)(=O)c2ccc(C)cc2)OCCCC[C@H](C)O3)cc1 | · | -8 | · | · | 9 | 72*
COc1ccc(CN2C[C@@H](O)COC[C@H]3O[C@@H](CC(=O)NCCN4CCCC4)CC[C@@H]32)cc1 | · | -1 | · | · | 0 | -11
C[C@@H]1CN([C@H](C)CO)C(=O)c2cc(NC(=O)Nc3ccccc3)ccc2O[C@@H](C)CCCCO[C@H]1CN(C)C(=O)NC1CCCCC1 | · | 17 | · | · | · | ·
Cc1ccc(C2=NN(C(=O)CCC(=O)O)C(c3cccs3)C2)cc1 (stereo unspecified) | -4 | 0 | -6 | -3 | 0 | 11
Cc1noc(C)c1S(=O)(=O)Nc1cccc2c1O[C@H](CN(C)S(=O)(=O)c1ccccc1)[C@H](C)CN([C@@H](C)CO)C2=O | · | · | · | · | -4 | 5
C[C@@H]1CN([C@H](C)CO)C(=O)c2cc(NC(=O)Cc3ccccc3)ccc2O[C@@H](C)CCCCO[C@@H]1CN(C)C(=O)Cc1ccccc1 | · | -4 | · | · | -8 | -14
O=C(NC(c1ccc(Cl)cc1)c1cc(Cl)c2cccnc2c1O)c1cccnc1 (stereo unspecified) | 98* | 10 | ? | 81 | · | -9
Cc1cc2nc(C3CCN(Cc4nnnn4Cc4cccs4)CC3)[nH]c2cc1C | 63* | · | -2 | 27 | 40 | ·
C[C@@H]1CN([C@H](C)CO)C(=O)c2cccc(NC(=O)Nc3ccc(C(F)(F)F)cc3)c2O[C@H]1CN(C)CC1CC1 | · | · | · | · | 3 | 78*
CCC(C)Nc1nc(N)c([N+](=O)[O-])c(NC2CCCCC2)n1 (stereo unspecified) | 102* | 5 | -24 | 2 | -2 | 5
COc1ccc(NC(=O)CCS(=O)(=O)c2ccc(Cl)cc2)cc1 | 12 | 4 | 1 | 10 | -8 | -6
C/C=C/c1cnc2c(c1)C(=O)N([C@@H](C)CO)C[C@H](C)[C@H](CN(C)Cc1ccccc1)O2 | · | 1 | · | · | 8 | ·
